Assay results as given in ChEMBL document CHEMBL5712901, “DOT1L inhibition blocks multiple myeloma cell proliferation by suppressing IRF4-MYC signaling” (2019).
Calls of active or inactive are those of the source. No cut-off for these calls is given here.

Key:
Type in all cases: functional, cell-based
Conditions in all cases: time <= 14.0 day
RPMI-8226 = test: Antiproliferative activity against human RPMI-8226 cells treated upto 14 days with replacement of fresh medium containing drug every 3 to 4 days by cell counting kit-8 method
Outline: (§1)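 Screen of histone methylation modifier inhibitors in 6-well plates at 3 × 10^4 to 1 × 10^5 cells/well. Drug at 1 μM or DMSO for up to 14 days, with medium and drug refreshed every 3-4 days. CCK-8 read on days 3-4 and 11-14. Values normalized to DMSO; mean of 5 replications ± SEM; unpaired two-sided t-test.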

U-266 = test: Antiproliferative activity against human […] cells treated upto 14 days with replacement of fresh medium containing drug every 3 to 4 days by cell counting kit-8 method; outline: as §1
KMS-12-PE = test: Antiproliferative activity against human KMS-12-PE cells treated upto 14 days with replacement of fresh medium containing drug every 3 to 4 days by cell counting kit-8 method; outline: as §1
KMS-12-BM = test: Antiproliferative activity against human KMS-12-BM cells treated upto 14 days with replacement of fresh medium containing drug every 3 to 4 days by cell counting kit-8 method
Outline: (§2)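 Screen of histone methylation modifier inhibitors: myeloma cells seeded at 3 × 10^4 to 1 × 10^5 cells/well, exposed to 1 μM inhibitor or DMSO for up to 14 days. Viability read by CCK-8 absorbance at early (days 3-4) and late (days 11-14) time points, normalized to DMSO; means of 5 replications, SEM, unpaired two-sided t-test.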

MM1.S = test: Antiproliferative activity against human MM1.S cells treated upto 14 days with replacement of fresh medium containing drug every 3 to 4 days by cell counting kit-8 method; outline: as §2

O=C(O)c1ccc(CN2CCC(CN[C@@H]3C[C@H]3c3ccccc3)CC2)cc1
Activity (RPMI-8226): inactive
Activity (U-266): inactive

CC[C@H](C)n1cc(C)c2c(C(=O)NCc3c(C)cc(C)[nH]c3=O)cc(-c3ccc(N4CCNCC4)nc3)cc21
Activity (KMS-12-PE): inactive

COc1cc2c(NC3CCN(C(C)C)CC3)nc(C3CCCCC3)nc2cc1OCCCN1CCCC1
Activity (KMS-12-PE): inactive

N[C@@H]1C[C@H]1c1cc(F)cc(F)c1OCc1ccccc1
Activity (KMS-12-BM): inactive
Activity (MM1.S): inactive
